{"data": "Measurements gathered from unrelated publications", "note": "Lines come from different studies, so protocols differ."}
{"Structure (SMILES)": "COc1cc2c(Nc3ccc(Br)cc3F)ncnc2cc1OCC1CCN(C)CC1", "species": "human", "medium": "plasma", "route": "oral", "dose": "85 mg/m²", "notes": "multiple doses, once daily, patients", "Cmax": "716 ng/mL"}
{"Structure (SMILES)": "Cn1c(=O)oc2ccc(-c3ccc(C[C@@H](C#N)NC(=O)[C@@H]4CNCCCO4)cc3)cc21", "species": "male human", "medium": "plasma", "route": "oral", "dose": "50 mg", "notes": "single dose, healthy volunteers", "Cmax": "1040 nM"}
{"Structure (SMILES)": "CO[C@H]1CC[C@H](N2C(=O)CNc3ncc(-c4ccc(C(C)(C)O)nc4)nc32)CC1", "species": "human", "medium": "plasma", "route": "oral", "dose": "7.5 mg", "notes": "multiple doses, patients", "Cmax": "50.8 ng/mL"}
{"Structure (SMILES)": "Cc1ccc(C(=O)N(CCCN)[C@@H](c2oc3cc(Cl)ccc3c(=O)c2Cc2ccccc2)C(C)C)cc1", "species": "human", "medium": "plasma", "route": "intravenous", "dose": "2 mg/m²", "notes": "single dose, patients, infusion", "Cmax": "233 ng/mL"}
{"Structure (SMILES)": "Nc1cc(C(F)(F)F)c(-c2cc(N3CCOCC3)nc(N3CCOCC3)n2)cn1", "species": "human", "medium": "plasma", "route": "oral", "dose": "50 mg/day", "notes": "patients", "Cmax": "595 ng/mL"}
{"Structure (SMILES)": "O=C(/C=C/c1cccc(S(=O)(=O)Nc2ccccc2)c1)NO", "species": "human", "medium": "plasma", "route": "intravenous", "dose": "1900 mg/m²", "notes": "patients", "Cmax": "106000 ng/mL"}
{"Structure (SMILES)": "NS(=O)(=O)NCCNc1nonc1C(=NO)Nc1ccc(F)c(Br)c1", "species": "human", "medium": "plasma", "route": "oral", "dose": "500 mg", "notes": "multiple doses, twice daily, steady state, patients", "Cmax": "4820 nM"}
{"Structure (SMILES)": "COc1cc2c(cc1OC)CN(CCc1ccc(NC(=O)c3cc(OC)c(OC)cc3NC(=O)c3cnc4ccccc4c3)cc1)CC2", "species": "human", "medium": "plasma", "route": "intravenous", "dose": "1.5 mg/kg", "notes": "patients", "Cmax": "2300 nM"}
{"Structure (SMILES)": "CCCCC1=NC2(CCCC2)C(=O)N1Cc1ccc(-c2ccccc2S(=O)(=O)Nc2noc(C)c2C)c(COCC)c1", "species": "human", "medium": "plasma", "route": "oral", "dose": "200 mg", "notes": "single dose, fasted, healthy volunteers", "Cmax": "5150 ng/mL"}
{"Structure (SMILES)": "COc1ccc([C@@H]2CN(C(=O)[C@@H](O)CO)C[C@@]2(C)[C@@H](C)O)cc1OC1CN(c2ccc(C)cn2)C1", "species": "human", "medium": "plasma", "route": "oral", "dose": "0.1 mg", "notes": "single dose, healthy volunteers", "Cmax": "8.8 ng/mL"}
{"Structure (SMILES)": "COc1cc(C(=O)NC2CCN(C)CC2)c(F)cc1Nc1ncc(C(F)(F)F)c(Oc2cccc3c2C(=O)N(C)C3)n1", "species": "human", "medium": "plasma", "route": "oral", "dose": "100 mg", "notes": "single dose, patients", "Cmax": "1320 nM"}
{"Structure (SMILES)": "CO[C@@H]1[C@H](OC(=O)N2CC(CCN3CCOCC3)C2)CC[C@]2(CO2)[C@H]1[C@@]1(C)O[C@@H]1CC=C(C)C", "species": "human", "medium": "plasma", "route": "subcutaneous", "dose": "3.6 mg", "notes": "single dose, healthy volunteers", "Cmax": "16.1 ng/mL"}
{"Structure (SMILES)": "Cn1cc(-c2ccc(S(=O)(=O)[C@@H]3C[C@@H](C(=O)NC4(C#N)CC4)N(C(=O)C4(C(F)(F)F)CC4)C3)c(C(F)(F)F)c2)cn1", "species": "human", "medium": "plasma", "route": "oral", "dose": "30 mg", "notes": "single dose, fasted, healthy volunteers", "Cmax": "212 ng/mL"}
{"Structure (SMILES)": "COCCOc1cnc2ccn([C@H](C)c3nnc4c(F)cc(-c5cnn(C)c5)cn34)c(=O)c2c1", "species": "human", "medium": "plasma", "route": "oral", "dose": "100 mg", "notes": "multiple doses, once daily, patients", "Cmax": "2300 ng/mL"}
{"Structure (SMILES)": "CC(C)(O)c1ccccc1-c1ccc2[nH]c(/C=C/c3ccc(C(F)(F)F)cc3)nc2c1", "species": "male human", "medium": "plasma", "route": "oral", "dose": "50 mg", "notes": "single dose, fasted, healthy volunteers", "Cmax": "160 ng/mL"}
{"Structure (SMILES)": "CC(C)(Sc1ccncc1-c1ccc(C#N)c2ccccc12)C(=O)O", "species": "male human", "medium": "plasma", "route": "oral", "dose": "40 mg", "notes": "single dose, fasted, healthy volunteers", "Cmax": "760 ng/mL"}
{"Structure (SMILES)": "CCO[C@H]1CCN(Cc2c(OC)cc(C)c3[nH]ccc23)[C@H](c2ccc(C(=O)O)cc2)C1", "species": "human", "medium": "plasma", "route": "oral", "dose": "50 mg", "notes": "multiple doses, twice daily, patients", "Cmax": "1800 ng/mL"}
{"Structure (SMILES)": "C/C(=C\\c1csc(C)n1)[C@@H]1C[C@@H]2O[C@]2(C)CCC[C@H](C)[C@H](O)[C@@H](C)C(=O)C(C)(C)[C@@H](O)CC(=O)N1", "species": "human", "medium": "plasma", "route": "intravenous", "dose": "20 mg/m²", "notes": "patients", "Cmax": "249 ng/mL"}
{"Structure (SMILES)": "CO[C@H]1/C=C\\C=C(/C)C(=O)NC2=CC(=O)C(NCCN(C)C)=C(C[C@@H](C)C[C@H](OC)[C@H](O)[C@@H](C)/C=C(\\C)[C@@H]1OC(N)=O)C2=O", "species": "human", "medium": "plasma", "route": "intravenous", "dose": "12 mg/m²", "notes": "patients, infusion", "Cmax": "196 ng/mL"}
{"Structure (SMILES)": "CCn1c(=O)c(-c2cc(NC(=O)Nc3ccccc3)c(F)cc2Br)cc2cnc(NC)cc21", "species": "human", "medium": "plasma", "route": "oral", "dose": "20 mg", "notes": "single dose, patients", "Cmax": "109 ng/mL"}
{"Structure (SMILES)": "N#CN1C[C@H](n2nc(-c3ccc(Oc4ccc(Cl)cn4)cc3)c(C(N)=O)c2N)CCC12CC2", "species": "human", "medium": "plasma", "route": "oral", "dose": "600 mg", "notes": "fasted", "Cmax": "1060 ng/mL"}
{"Structure (SMILES)": "CCCOc1ccc([C@H]2CNC(=O)N2c2ccc3[nH]cnc3c2)cc1", "species": "human", "medium": "plasma", "route": "oral", "dose": "200 mg", "notes": "fasted, healthy volunteers", "Cmax": "989 ng/mL"}
{"Structure (SMILES)": "CS(=O)(=O)CCNCc1ccc(-c2ccc3ncnc(Nc4ccc(OCc5cccc(F)c5)c(Cl)c4)c3c2)o1", "species": "human", "medium": "serum", "route": "oral", "dose": "1250 mg", "notes": "single dose", "Cmax": "910 ng/mL"}
{"Structure (SMILES)": "O=C(O)C[C@H](O)C[C@H](O)/C=C/c1c(C2CC2)nc2ccccc2c1-c1ccc(F)cc1", "species": "human", "medium": "plasma", "route": "oral", "dose": "2 mg", "notes": "single dose, fed, healthy volunteers, tablet", "Cmax": "46.5 ng/mL"}
{"Structure (SMILES)": "CNC(=O)c1ccccc1Sc1ccc2c(/C=C/c3ccccn3)n[nH]c2c1", "species": "human", "medium": "plasma", "route": "oral", "dose": "5 mg", "notes": "single dose, fasted", "Cmax": "51 ng/mL"}
{"Structure (SMILES)": "CC(C)(C(=O)N1CCOc2c(C#N)cncc2C1)C(F)F", "species": "human", "medium": "plasma", "route": "oral", "dose": "40 mg", "notes": "single dose, fasted, healthy volunteers", "Cmax": "555 ng/mL"}
{"Structure (SMILES)": "O=C(Nc1c(Cl)cncc1Cl)c1ccc(OC(F)F)c(OCC2CC2)c1", "species": "human", "medium": "plasma", "route": "oral", "dose": "0.25 mg", "notes": "single dose, fasted", "Cmax": "6.4 ng/mL"}
{"Structure (SMILES)": "COC(=O)N[C@@H](C)CNc1nccc(-c2cn(C(C)C)nc2-c2cc(Cl)cc(NS(C)(=O)=O)c2F)n1", "species": "human", "medium": "plasma", "route": "oral", "dose": "50 mg", "notes": "single dose", "Cmax": "482 ng/mL"}
{"Structure (SMILES)": "CCc1nc2c(C)cc(N3CCN(CC(=O)N4CC(O)C4)CC3)cn2c1N(C)c1nc(-c2ccc(F)cc2)c(C#N)s1", "species": "human", "medium": "plasma", "route": "oral", "dose": "1000 mg", "notes": "fed, healthy volunteers", "Cmax": "13200 ng/mL"}
{"Structure (SMILES)": "CC(C)n1cc(C#N)c2cc(-n3cc(C(=O)O)cn3)ccc21", "species": "human", "medium": "plasma", "route": "oral", "dose": "50 mg", "notes": "single dose, fasted, healthy volunteers", "Cmax": "1440 ng/mL"}
{"Structure (SMILES)": "FC(F)(F)c1ccc(CNc2ccc(Cc3c[nH]c4ncc(Cl)cc34)cn2)cn1", "species": "human", "medium": "plasma", "route": "oral", "dose": "600 mg", "notes": "multiple doses, patients", "Cmax": "3660 ng/mL"}
{"Structure (SMILES)": "C[C@@]1(c2cc(NC(=O)c3ccc(C#N)cn3)ccc2F)C=CSC(N)=N1", "species": "male human", "medium": "plasma", "route": "oral", "dose": "1 mg", "notes": "single dose", "Cmax": "6.72 ng/mL"}
{"Structure (SMILES)": "C[C@@H](Oc1ccc(S(C)(=O)=O)cc1C(=O)N1C[C@@H]2C[C@]2(c2cc(C(F)(F)F)on2)C1)C(F)(F)F", "species": "human", "medium": "plasma", "route": "oral", "dose": "25 mg", "notes": "fed, tablet", "Cmax": "312 nM"}
